# Laboratory results published in ChEMBL document CHEMBL4049388, “Facile and efficient access to Androsten-17-(1',3',4')-pyrazoles and Androst-17β-(1',3',4')-pyrazoles via Vilsmeier reagents, and their antiproliferative activity evaluation in vitro” (Eur J Med Chem, 2017).
# Assays:
# HeLa [1] = assay: Induction of apoptosis in human HeLa cells assessed as total cells at viable stage at 5 uM after 24 hrs by Annexin-V-FITC/propidium iodide staining based flow cytometry (reference value: 96.16%); type: functional
# Method in brief: (§1)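 Hela cells seeded at 10^6 per well and stabilized 24 h at 37 °C, 5% CO2. Then treated 24 h at 2.5, 5.0 or 7.5 μM, DMSO negative control. Cells washed in cold PBS, resuspended at 1×10^6 cells/mL in cold binding buffer, stained with annexin V-FITC then PI for 15 min in dark, analysed by flow cytometry.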
# HeLa [2] = assay: Induction of apoptosis in human HeLa cells assessed as total cells at viable stage at 2.5 uM after 24 hrs by Annexin-V-FITC/propidium iodide staining based flow cytometry (reference value: 96.16%); type: functional; method in brief: as §1
# HeLa [3] = assay: Induction of apoptosis in human HeLa cells after 24 hrs by Annexin-V-FITC/propidium iodide staining based flow cytometry; type: functional, cell-based; method in brief: as §1
# HeLa [4] = assay: Cell cycle arrest in human HeLa cells assessed as accumulation at G1 phase at 5 uM after 24 hrs by propidium iodide staining based flow cytometry (reference value: 56.72%); type: functional
# A549 [5] = assay: Cytotoxicity against human A549 cells assessed as growth inhibition at 10 uM after 72 hrs by SRB assay relative to control; type: functional; conditions: A549, 72 h, read-out: GI
# Method in brief: (§2)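 SRB single-dose screen at 10 μM on 293T, A549, Hela and MCF-7 cells. Results reported as percent inhibitory ratio (mean ± SD).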
# HeLa [6] = assay: Induction of apoptosis in human HeLa cells assessed as gated cells at necrotic stage at 7.5 uM after 24 hrs by Annexin-V-FITC/propidium iodide staining based flow cytometry (reference value: 0.05%); type: functional; method in brief: as §1
# HeLa [7] = assay: Induction of apoptosis in human HeLa cells assessed as total cells at viable stage at 7.5 uM after 24 hrs by Annexin-V-FITC/propidium iodide staining based flow cytometry (reference value: 96.16%); type: functional; method in brief: as §1
# HeLa [8] = assay: Cell cycle arrest in human HeLa cells assessed as accumulation at S phase at 7.5 uM after 24 hrs by propidium iodide staining based flow cytometry (reference value: 18.92%); type: functional
# HeLa [9] = assay: Cell cycle arrest in human HeLa cells assessed as accumulation at G2 phase at 2.5 uM after 24 hrs by propidium iodide staining based flow cytometry (reference value: 24.36%); type: functional
# HeLa [10] = assay: Induction of apoptosis in human HeLa cells assessed as gated cells at late apoptotic stage at 7.5 uM after 24 hrs by Annexin-V-FITC/propidium iodide staining based flow cytometry (reference value: 0.03%); type: functional; method in brief: as §1
# [11] = Cytotoxicity against human 293T cells assessed as growth inhibition at 10 uM after 72 hrs by SRB assay relative to control; type: cell-based; conditions: HEK-293T cells, read-out: GI; method in brief: as §2
# HeLa [12] = assay: Cell cycle arrest in human HeLa cells assessed as accumulation at G2 phase at 5 uM after 24 hrs by propidium iodide staining based flow cytometry (reference value: 24.36%); type: functional
# HeLa [13] = assay: Induction of apoptosis in human HeLa cells assessed as total cells at early apoptotic stage at 2.5 uM after 24 hrs by Annexin-V-FITC/propidium iodide staining based flow cytometry (reference value: 0.04%); type: functional; method in brief: as §1
# MCF7 [14] = assay: Cytotoxicity against human MCF7 cells after 72 hrs by SRB assay; type: functional, cell-based; conditions: MCF7, 72 h
# Method in brief: (§3)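 SRB assay on 293T, A549, Hela and MCF-7 cells, with cisplatin as reference control. IC50 calculated for each compound from triplicate assays.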
# HeLa [15] = assay: Induction of apoptosis in human HeLa cells assessed as total cells at late apoptotic stage at 5 uM after 24 hrs by Annexin-V-FITC/propidium iodide staining based flow cytometry (reference value: 0.03%); type: functional; method in brief: as §1
# HeLa [16] = assay: Cytotoxicity against human HeLa cells after 72 hrs by SRB assay; type: functional, cell-based; method in brief: as §3
# HeLa [17] = assay: Induction of apoptosis in human HeLa cells assessed as gated cells at early apoptotic stage at 5 uM after 24 hrs by Annexin-V-FITC/propidium iodide staining based flow cytometry (reference value: 0.04%); type: functional; method in brief: as §1
# HeLa [18] = assay: Cell cycle arrest in human HeLa cells assessed as accumulation at S phase after 24 hrs by propidium iodide staining based flow cytometry; type: functional
# HeLa [19] = assay: Induction of apoptosis in human HeLa cells assessed as total cells at necrotic stage at 7.5 uM after 24 hrs by Annexin-V-FITC/propidium iodide staining based flow cytometry (reference value: 0.05%); type: functional; method in brief: as §1
# HeLa [20] = assay: Induction of apoptosis in human HeLa cells assessed as total cells at late apoptotic stage at 2.5 uM after 24 hrs by Annexin-V-FITC/propidium iodide staining based flow cytometry (reference value: 0.03%); type: functional; method in brief: as §1
# MCF7 [21] = assay: Cytotoxicity against human MCF7 cells assessed as growth inhibition at 10 uM after 72 hrs by SRB assay relative to control; type: functional; conditions: MCF7, 72 h, read-out: GI; method in brief: as §2
# HeLa [22] = assay: Induction of apoptosis in human HeLa cells assessed as gated cells at viable stage at 5 uM after 24 hrs by Annexin-V-FITC/propidium iodide staining based flow cytometry (reference value: 99.88%); type: functional; method in brief: as §1
# HeLa [23] = assay: Cell cycle arrest in human HeLa cells assessed as accumulation at G1 phase at 7.5 uM after 24 hrs by propidium iodide staining based flow cytometry (reference value: 56.72%); type: functional
# HeLa [24] = assay: Cell cycle arrest in human HeLa cells assessed as accumulation at G2 phase at 7.5 uM after 24 hrs by propidium iodide staining based flow cytometry (reference value: 24.36%); type: functional
# HeLa [25] = assay: Cell cycle arrest in human HeLa cells assessed as accumulation at G1 phase at 2.5 uM after 24 hrs by propidium iodide staining based flow cytometry (reference value: 56.72%); type: functional
# A549 [26] = assay: Cytotoxicity against human A549 cells after 72 hrs by SRB assay; type: functional, cell-based; conditions: A549, 72 h; method in brief: as §3
# HeLa [27] = assay: Induction of apoptosis in human HeLa cells assessed as gated cells at necrotic stage at 2.5 uM after 24 hrs by Annexin-V-FITC/propidium iodide staining based flow cytometry (reference value: 0.05%); type: functional; method in brief: as §1
# HeLa [28] = assay: Induction of apoptosis in human HeLa cells assessed as total cells at necrotic stage at 5 uM after 24 hrs by Annexin-V-FITC/propidium iodide staining based flow cytometry (reference value: 0.05%); type: functional; method in brief: as §1
# HeLa [29] = assay: Induction of apoptosis in human HeLa cells after 48 hrs by Hoechst 33342 staining based fluorescence microscopic method; type: functional, cell-based
# Method in brief: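 Hela cells seeded at 10^6 per well on cover slips and incubated 16 h. Then exposed 48 h at 2.5, 5.0 or 7.5 μM, DMSO negative control. Cells fixed in 4% paraformaldehyde for 15 min, washed in PBS, stained with Hoechst 33342 for 10 min. Nuclear morphology viewed by fluorescence microscopy, ex 350 nm / em 460 nm.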
# HeLa [30] = assay: Induction of apoptosis in human HeLa cells assessed as gated cells at early apoptotic stage at 2.5 uM after 24 hrs by Annexin-V-FITC/propidium iodide staining based flow cytometry (reference value: 0.04%); type: functional; method in brief: as §1
# HeLa [31] = assay: Induction of apoptosis in human HeLa cells assessed as gated cells at viable stage at 7.5 uM after 24 hrs by Annexin-V-FITC/propidium iodide staining based flow cytometry (reference value: 99.88%); type: functional; method in brief: as §1
smiles,measurement,setting,value
CCNCc1cn(-c2ccccc2)nc1C1=CC[C@H]2[C@@H]3CC=C4C[C@@H](O)CC[C@]4(C)[C@H]3CC[C@]12C,Activity,HeLa [1],80.32%
same,Activity,HeLa [2],95.73%
same,Activity,HeLa [3],Dose-dependent effect
same,Activity,HeLa [4],53.13%
same,inhibition of growth at 10 µM,A549 [5],91.3%
same,Activity,HeLa [6],3.12%
same,Activity,HeLa [7],78.35%
same,Activity,HeLa [8],24.77%
same,Activity,HeLa [9],25.6%
same,Activity,HeLa [10],1.01%
same,"inhibition at 72 h, 10 µM",[11],94.2%
same,Activity,HeLa [12],22.53%
same,Activity,HeLa [13],0.58%
same,IC50,MCF7 [14],2530 nM
same,Activity,HeLa [15],0.31%
same,IC50,HeLa [16],530 nM
same,Activity,HeLa [17],2.41%
same,Activity,HeLa [18],Dose-dependent effect
same,Activity,HeLa [19],2.79%
same,Activity,HeLa [20],0.16%
same,inhibition of growth at 10 µM,MCF7 [21],89.3%
same,Activity,HeLa [22],93.44%
same,Activity,HeLa [23],49.92%
same,Activity,HeLa [24],25.31%
same,Activity,HeLa [25],51.99%
same,IC50,A549 [26],7390 nM
same,Activity,HeLa [27],1.31%
same,Activity,HeLa [28],3.26%
same,Activity,HeLa [29],Dose-dependent effect
same,Activity,HeLa [30],0.59%
same,Activity,HeLa [31],87.49%
